Assay outcomes as filed in PubChem.
T cruzi inh: inhibitors of intracellular T. cruzi growth, primary screen, luminescence, NIH3T3 host cells; T. cruzi beta-gal in NIH3T3, 90 h; inhibition, % (concentration not given with the values); 1.4% of 300,000 active;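 active = mean inhibition across valid replicates above about 55%, limit read from the data; inconclusive = mean below that limit but half or more replicates reach it; inactive = mean below it, under half of replicates reach it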;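 also: signal also drops with host cell toxicity which is not excluded here; 0% = plate median of DMSO wells and 100% = zero luminescence signal; higher percent means less beta-gal luminescence so fewer parasites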
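System: Mouse NIH/3T3 fibroblasts infected with β-gal-expressing T. cruzi Tulahuen C4 | Quantity: NIH/3T3 cells, 5,000 per well | Reagent: 5000 reporter trypomastigotes per well | Dosing: Compound pinned at 50 nL/well, DMSO | Schedule: 3 h host attachment, then at least 90 h co-culture | Detection: GalScreen luminescence, 60 min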
CSC inhib: cancer stem cell viability inhibitors, primary screen, luminescence | cancer stem cell-like cells viability | inhibition, % at 7.5 µM | 1.1% of 300,000 active | AID 2717, 2010; in the data active = inhibition above about 75%; inconclusive = no clear call, values can overlap the other calls; tested in HMLE shEcad cells
Beta apoptosis: inhibitors of cytokine-induced beta cell apoptosis, primary screen, luminescence. INS-1E cytokine-induced death, ATP luminescence, 48 h; percent of positive-control rescue, neutral wells zero. protection from apoptosis, % (test concentration not listed). 0.8% of 300,000 active. AID 435005, 2010;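 active = Every replicate reaches about 75%, or at least half do and their mean reaches it too, limit read from the data; inconclusive = At least half of replicates reach the limit but their mean does not; inactive = Under half of replicates reach the limit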;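 also: 0% = cytokine-treated negative control wells and 100% = positive control rescue; higher means more ATP so stronger rescue from cytokine killing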
Mdm2 MdmX PPI: inhibitors of human Mdm2-MdmX association, primary screen, cell-based, luminescence, split luciferase, SaOS-2, uHTS | inhibition, % at 8 µM | 3% of 330,000 active | SaOS-2 split-luciferase Mdm2/MdmX complementation;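 active = inhibition of at least 50% at 8 µM in the primary screen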
Target sequence (O15151 whole entry, looked up): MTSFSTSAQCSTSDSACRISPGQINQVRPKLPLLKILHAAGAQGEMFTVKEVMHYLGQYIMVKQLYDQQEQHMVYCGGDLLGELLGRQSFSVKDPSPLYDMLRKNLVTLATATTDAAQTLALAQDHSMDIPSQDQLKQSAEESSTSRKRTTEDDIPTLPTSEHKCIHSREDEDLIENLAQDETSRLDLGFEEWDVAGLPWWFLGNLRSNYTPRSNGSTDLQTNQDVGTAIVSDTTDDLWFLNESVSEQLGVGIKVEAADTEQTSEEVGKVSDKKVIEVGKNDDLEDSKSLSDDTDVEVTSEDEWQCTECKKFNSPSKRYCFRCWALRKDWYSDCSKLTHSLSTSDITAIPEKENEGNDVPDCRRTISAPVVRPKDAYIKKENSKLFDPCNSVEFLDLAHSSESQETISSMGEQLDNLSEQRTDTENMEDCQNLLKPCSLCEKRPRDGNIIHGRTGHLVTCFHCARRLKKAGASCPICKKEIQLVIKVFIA
Target sequence (Q00987 whole entry, looked up): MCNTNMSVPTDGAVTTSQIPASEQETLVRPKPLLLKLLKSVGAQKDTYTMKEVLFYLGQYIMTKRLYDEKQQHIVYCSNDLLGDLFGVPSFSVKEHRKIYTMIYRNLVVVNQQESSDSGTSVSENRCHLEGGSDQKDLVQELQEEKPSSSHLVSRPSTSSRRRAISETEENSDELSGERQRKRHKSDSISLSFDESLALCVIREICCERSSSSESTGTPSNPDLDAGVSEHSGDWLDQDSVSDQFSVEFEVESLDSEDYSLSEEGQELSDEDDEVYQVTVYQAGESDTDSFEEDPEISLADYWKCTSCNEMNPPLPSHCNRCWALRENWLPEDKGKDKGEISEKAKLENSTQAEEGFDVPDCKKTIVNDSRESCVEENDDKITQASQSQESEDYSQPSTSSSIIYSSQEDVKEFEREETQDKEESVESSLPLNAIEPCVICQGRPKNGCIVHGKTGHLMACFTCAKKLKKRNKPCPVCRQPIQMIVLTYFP
Lmaj promast: Leishmania major promastigote growth inhibition, primary screen | Leishmania major promastigotes, resazurin fluorescence viability | inhibition, % at 10 µM | 9% of 200,000 active; in the data active = inhibition above about 50%;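 also: promastigotes grown with compound for 44 hours at 28 °C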
SKKanGAS inh: S. pyogenes SKKanGAS growth inhibitors in kanamycin, primary screen, streptokinase expression inhibitor project, SKKanGAS strain, BacTiter-Glo luminescence; 6 h; inhibition, % at 7.5 µM; 1.3% of 300,000 active; AID 1662, 2009;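 active = mean replicate score, as percent of positive control median, at least 50; inconclusive = mean below 50 but one replicate at or above 50; inactive = mean and every replicate below 50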;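 also: strain carries kanamycin resistance gene driven by streptokinase promoter and grows in 40 µg/ml kanamycin; loss of luminescence reflects streptokinase promoter inhibition or plain growth inhibition; 0% = median of DMSO wells and 100% = positive control at its reference dose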
Mdm2-MdmX conf: Mdm2-MdmX complex disruptors, retested hits, confirmation, luminescence, single concentration. inhibition, % at 8 µM. shares compounds with Mdm2 MdmX PPI. 55% of 10,000 active. Mdm2-MdmX binding, luminescent assay; in the data active = inhibition above about 40%
FLuc counter: full-length luciferase signal inhibition, confirmation, counter-screen for Mdm2/MdmX interaction inhibitor project, cell-based, single concentration, SaOS-2; shares compounds with Mdm2 MdmX PPI; SaOS-2 full-length luciferase counterscreen, luminescence; inhibition, % at 8 µM; 77% of 6,200 active; AID 504607, 2011;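 active = mean inhibition at 8 µM reaching about 37%, which flags the compound as non-specific, limit read from the data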;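 also: p53-null SaOS-2 cells with luciferase driven by a doxycycline-inducible promoter; compound on cells about two nights before reading with doxycycline added after day one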
Starred values were filed as active, the others as inactive; ? = inconclusive; · = no result shown. Hits are enriched below; roughly 9.4% of the tested compounds scored in any of these assays.

SMILES	T cruzi inh	CSC inhib	Beta apoptosis	Mdm2 MdmX PPI	Lmaj promast	SKKanGAS inh	Mdm2-MdmX conf	FLuc counter
Cn1ccnc1Sc1cc(NCCCO)c([N+](=O)[O-])c2nonc12	44	7	-11	26	-2	2	·	·
COCCn1c(SCC(=O)Nc2ccc(OC)cc2)nc2c(oc3ccccc32)c1=O	8	-5	0	99*	12	-6	15	·
Cc1ccc(CN2C(=O)c3ccccc3Sc3ccc(C(=O)NCCN4CCOCC4)cc32)cc1	0	54	0	52*	·	4	54*	69*
O=C(NCCc1ccncc1)Nc1cccc(Cl)c1	7	10	-6	-30	-3	3	·	·
CCOc1ccc(C(=O)N(Cc2ccc(OC)cc2)Cc2cc3cc(OC)ccc3[nH]c2=O)cc1	13	6	2	13	-2	3	·	·
COc1ccccc1Nc1nc(NCCCN(C)C)nc(N)c1[N+](=O)[O-]	29	-6	14	38	·	1	·	·
CCC1CCCCN1S(=O)(=O)c1ccc(C(=O)N(CCCN(C)C)c2nc3cc4c(cc3s2)OCO4)cc1 (centres undefined)	24	4	-5	63*	·	1	43*	58*
FC(F)(F)c1nc(-c2cccs2)ncc1-c1nnnn1-c1ccc(Cl)cc1	-9	26	45	69*	2	12	36	·
Cc1ccc(C2SCC(=O)N2Cc2ccccc2)cc1 (centres undefined)	1	-1	-8	2	·	-8	·	·
C=CC[C@@H](CC(=O)N[C@H](CO)Cc1ccccc1)C(=O)N[C@@H](COC(=O)[C@@H](CC=C)Cc1ccc(F)cc1)Cc1ccccc1	·	4	60	70*	·	·	16	·
COc1ccc(-n2cc(CNCCc3nc(C)cc(C)n3)c(-c3ccccc3Cl)n2)cc1	34	3	-3	24	8	-3	·	·
Cc1nn(-c2ccccc2)c(C)c1/C=N/NC(=O)c1cc(C2CC2)[nH]n1	3	-8	3	-4	-2	3	·	·
CN1CCN(C2Cc3cc(Cl)ccc3Sc3cc(F)ccc32)CC1 (centres undefined)	46	101*	·	54*	·	7	24	·
Cc1ccc(NS(=O)(=O)c2ccc(-c3coc(C)n3)cc2)c(Br)c1	-3	-11	-4	18	·	2	·	·
Cc1cc(=O)oc2cc(OCC(=O)OCC(=O)NC3CC3)ccc12	0	-5	-1	-22	1	-4	·	·
O=C(NCC(c1ccco1)N1CCN(c2ccccc2F)CC1)c1ccco1 (centres undefined)	17	4	4	-3	·	1	·	·
Cc1ccc(/C=C/C(=O)CCC(=O)O)cc1	7	-10	-1	12	-3	7	·	·
Cc1cc(C(=O)NNS(=O)(=O)c2cccc(Cl)c2)nn1C(C)(C)C	3	10	-7	28	·	1	·	·
COC(=O)[C@@H]1C[C@H]2CC[C@H](O)C[C@H]2N1Cc1ccccc1OS(=O)(=O)c1ccc(C)cc1	1	-4	0	-33	·	-1	·	·
CCc1ccc(S(=O)(=O)Nc2cccc(-c3ccc4nnc(C)n4n3)c2)s1	12	12	11	55*	·	20	53*	85*
O=C(CN1C(=O)/C(=C/c2ccc(F)cc2)SC1=S)N1CCN(CCc2ccccn2)CC1	22	6	·	60*	·	-6	-11	·
COc1ccc(NS(=O)(=O)c2cc(S(C)(=O)=O)ccc2C)cc1	-4	-12	1	8	49	0	·	·
Nc1ccc2c(c1)C(=O)C(=O)c1ccccc1-2	38	-5	107*	98*	100*	86*	99*	1
O=Cc1cc2ccccc2nc1SCc1ccc(Cl)c(Cl)c1	4	94*	57	64*	95*	45	62*	86*
Cc1ccc(NC2=C/C(=N\S(=O)(=O)c3cccs3)c3ccccc3C2=O)c(C)c1	57*	-6	114*	84*	101*	100*	100*	52*
SMILES	T cruzi inh	CSC inhib	Beta apoptosis	Mdm2 MdmX PPI	Lmaj promast	SKKanGAS inh	Mdm2-MdmX conf	FLuc counter
COc1ccc(-c2nc3ccccc3c(C(=O)Nc3ccc(S(=O)(=O)Nc4cc(C)on4)cc3)c2C)cc1	-8	33	3	76*	-2	16	56*	53*
C=CCn1c(CNc2ccc(C)cc2)nnc1SCC(=O)N/N=C/c1ccc(O)cc1O	19	106*	1	57*	3	8	56*	36
COc1cc(NC(=S)Nc2ccc(Br)cc2Cl)c(OC)cc1Cl	9	7	-11	-38	32	2	·	·
CC1CC(C)(C)NC(=S)N1CCC(=O)N1CCc2ccccc2C1 (centres undefined)	-12	-12	0	18	3	-2	·	·
O=C1CN(C(=O)c2ccccc2)C(c2ccccc2)c2cc(Cl)ccc2N1 (centres undefined)	5	0	0	-29	·	5	·	·
COC(=O)c1ccc(Cn2nc(C)c(Cl)c2C)o1	4	-9	-4	-1	1	3	·	·
COCCn1c(C)cc(C2=NNC(=NC3CC3)SC2)c1C	2	7	3	95*	18	7	94*	53*
CCC1(c2ccccc2)NC(=O)N(CC(=O)Nc2cc(S(=O)(=O)N3CCCCCC3)ccc2OC)C1=O (centres undefined)	29	3	7	51*	·	22	43*	78*
CCOC(=O)c1cnc(SCC(=O)Nc2sc(C)c(C)c2C#N)nc1N	8	-5	·	72*	0	11	7	·
CNS(=O)(=O)c1ccc(NC(=O)c2cc(-c3ccncc3)nc3ccc(Cl)cc23)cc1	17	1	-2	13	·	14	·	·
CCN(CC)S(=O)(=O)c1ccc(N2CCOCC2)c(NC(=O)C(C)(C)C)c1	11	4	-7	-28	·	0	·	·
CC(=O)c1c(C)nn(CC(O)COc2ccc3ccccc3c2)c1C (centres undefined)	-2	1	1	-6	-4	-6	·	·
CCOC(=O)c1c(C)[nH]c(C(=O)OCC(=O)Nc2cc(C)ccc2OC)c1C	5	·	5	99*	1	-4	6	·
CC(NC(=O)Nc1ccccc1Cl)c1ccc2c(c1)OCO2 (centres undefined)	10	21	1	7	·	3	·	·
O=S(=O)(NCc1ccccc1)c1ccccc1Br	-13	3	-3	5	·	0	·	·
COc1ccc(-c2cccc(-c3cc(=O)oc4cc(OC)cc(OC)c34)c2)cc1	·	·	·	78*	·	·	54*	68*
